Key:
Plasmodium falciparum [1] = assay: Antimalarial activity against asexual erythrocyte stage of chloroquine-resistant Plasmodium falciparum Dd2 by parasite lactate dehydrogenase assay; assay type: functional, organism-based
How it was run: (§1)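 Asexual erythrocyte-stage P. falciparum kept in continuous culture (modified Trager–Jensen). Growth was read by parasite lactate dehydrogenase assay. Stocks were 20 mg/ml in 100% DMSO, sonicated, and tested as suspension if not dissolved. Full dose–response started at 100 ng/ml, with 2-fold serial dilution in complete medium to 10 concentrations (lowest 0.2 ng/ml). Each strain was tested in triplicate on one occasion. IC50 is 50% parasite growth inhibition.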

CHO = assay: Cytotoxicity against CHO cells by MTT assay; assay type: cell-based, Cricetulus griseus; settings: for Activity: chinese hamster, cho; for IC50: Cricetulus griseus, CHO
Plasmodium falciparum [2] = assay: Resistance index ratio of IC50 for asexual erythrocyte stage of chloroquine-resistant Plasmodium falciparum Dd2 to IC50 for asexual erythrocyte stage of chloroquine-sensitive Plasmodium falciparum D10; assay type: functional
Plasmodium falciparum [3] = assay: Antimalarial activity against asexual erythrocyte stage of chloroquine-sensitive Plasmodium falciparum D10 by parasite lactate dehydrogenase assay; assay type: functional, organism-based; how it was run: as §1

`C[C@H]1[C@@H](OCCN2CCOCC2)O[C@@H]2O[C@@]3(C)CC[C@H]4[C@H](C)CC[C@@H]1[C@@]24OO3.O=C(O)C(=O)O` was tested, and the IC50 (Plasmodium falciparum [1]) was 16.2 nM, the Activity (CHO) was “Non-toxic” and the “Ratio IC50” value (Plasmodium falciparum [2]) was 3.483. The IC50 (Plasmodium falciparum [3]) was 4.64 nM.
With `C[C@H]1[C@H](OC(=O)CCC(=O)[O-])O[C@@H]2O[C@@]3(C)CC[C@H]4[C@H](C)CC[C@@H]1[C@@]24OO3.[Na+]` [SODIUM ARESUNATE] the IC50 (Plasmodium falciparum [1]) was 25.9 nM, the “Ratio IC50” value (Plasmodium falciparum [2]) was 27.719 and the IC50 (Plasmodium falciparum [3]) was 0.933 nM.
In the case of `CC(C)CNCCO[C@H]1O[C@@H]2O[C@@]3(C)CC[C@H]4[C@H](C)CC[C@@H]([C@H]1C)[C@@]24OO3.O=C(O)C(=O)O`, the IC50 (Plasmodium falciparum [1]) is reported as 54.9 nM, the IC50 (CHO) is reported as 72900 nM and the “Ratio IC50” value (Plasmodium falciparum [2]) is reported as 13.68. The IC50 (Plasmodium falciparum [3]) was 4.01 nM.
With `C[C@H]1[C@@H](OCCNCc2ccco2)O[C@@H]2O[C@@]3(C)CC[C@H]4[C@H](C)CC[C@@H]1[C@@]24OO3.O=C(O)C(=O)O` the IC50 (Plasmodium falciparum [1]) was 21.4 nM, the IC50 (CHO) was 79700 nM and the “Ratio IC50” value (Plasmodium falciparum [2]) was 8.858. The IC50 (Plasmodium falciparum [3]) was 2.41 nM.
With `C[C@H]1[C@@H](OCCN(C)Cc2ccccc2)O[C@@H]2O[C@@]3(C)CC[C@H]4[C@H](C)CC[C@@H]1[C@@]24OO3.O=C(O)C(=O)O` the IC50 (Plasmodium falciparum [1]) was 20.1 nM, the IC50 (CHO) was 141000 nM and the “Ratio IC50” value (Plasmodium falciparum [2]) was 13.888. For the same compound, the IC50 (Plasmodium falciparum [3]) was 1.44 nM.
Work on `CC[C@H]1CN2CCc3cc(OC)c(OC)cc3[C@@H]2C[C@@H]1C[C@H]1NCCc2cc(OC)c(OC)cc21` [EMETINE] yielded an IC50 (CHO) of 19.8 nM.
`C[C@H]1[C@@H](OCCNCCNc2ccccc2)O[C@@H]2O[C@@]3(C)CC[C@H]4[C@H](C)CC[C@@H]1[C@@]24OO3.O=C(O)C(=O)O` was tested, and the IC50 (Plasmodium falciparum [1]) was 55.1 nM, the IC50 (CHO) was 47500 nM and the “Ratio IC50” value (Plasmodium falciparum [2]) was 21.086. The IC50 (Plasmodium falciparum [3]) was 2.61 nM.
With `C[C@H]1[C@@H](OCCNCCCn2ccnc2)O[C@@H]2O[C@@]3(C)CC[C@H]4[C@H](C)CC[C@@H]1[C@@]24OO3.O=C(O)C(=O)O` the IC50 (Plasmodium falciparum [1]) was 189 nM, the Activity (CHO) was “Non-toxic” and the “Ratio IC50” value (Plasmodium falciparum [2]) was 31.343. The IC50 (Plasmodium falciparum [3]) was 6.04 nM.
`C[C@H]1[C@@H](OCCN2CCNCC2)O[C@@H]2O[C@@]3(C)CC[C@H]4[C@H](C)CC[C@@H]1[C@@]24OO3.O=C(O)C(=O)O` was tested, and the IC50 (Plasmodium falciparum [1]) was 50.9 nM, the Activity (CHO) was “Non-toxic” and the “Ratio IC50” value (Plasmodium falciparum [2]) was 28.318. For the same compound, the IC50 (Plasmodium falciparum [3]) was 1.8 nM.
With `C[C@H]1[C@@H](O)O[C@@H]2O[C@@]3(C)CC[C@H]4[C@H](C)CC[C@@H]1[C@@]24OO3` [ARTENIMOL] the IC50 (Plasmodium falciparum [1]) was 3.48 nM, the “Ratio IC50” value (Plasmodium falciparum [2]) was 4.433 and the IC50 (Plasmodium falciparum [3]) was 0.785 nM.
In the case of `C[C@H]1[C@@H](OCCNCCN2CCOCC2)O[C@@H]2O[C@@]3(C)CC[C@H]4[C@H](C)CC[C@@H]1[C@@]24OO3.O=C(O)C(=O)O`, the IC50 (Plasmodium falciparum [1]) is reported as 61.6 nM, the Activity (CHO) is reported as “Non-toxic” and the “Ratio IC50” value (Plasmodium falciparum [2]) is reported as 8.945. It also gave an IC50 (Plasmodium falciparum [3]) of 6.88 nM.
For `CC(C)N(CCNCCO[C@H]1O[C@@H]2O[C@@]3(C)CC[C@H]4[C@H](C)CC[C@@H]([C@H]1C)[C@@]24OO3)C(C)C.O=C(O)C(=O)O`, the IC50 (Plasmodium falciparum [1]) was 48.1 nM, the Activity (CHO) was “Non-toxic” and the “Ratio IC50” value (Plasmodium falciparum [2]) was 26.24. The IC50 (Plasmodium falciparum [3]) was 1.83 nM.
In the case of `C[C@H]1[C@@H](OCCNCCN2CCCCC2)O[C@@H]2O[C@@]3(C)CC[C@H]4[C@H](C)CC[C@@H]1[C@@]24OO3.O=C(O)C(=O)O`, the IC50 (Plasmodium falciparum [1]) is reported as 66.7 nM, the Activity (CHO) is reported as “Non-toxic” and the “Ratio IC50” value (Plasmodium falciparum [2]) is reported as 9.932. For the same compound, the IC50 (Plasmodium falciparum [3]) was 6.72 nM.
For `C[C@H]1[C@@H](OCCN2CCCCC2)O[C@@H]2O[C@@]3(C)CC[C@H]4[C@H](C)CC[C@@H]1[C@@]24OO3.O=C(O)C(=O)O`, the IC50 (Plasmodium falciparum [1]) was 32.1 nM, the Activity (CHO) was “Non-toxic” and the “Ratio IC50” value (Plasmodium falciparum [2]) was 9.695. It also gave an IC50 (Plasmodium falciparum [3]) of 3.31 nM.
